Calls of active or inactive are those of the source. The calls are words filed in the database; no cut-off is given here.
Legend:
[1] = biological target: RAC-alpha serine/threonine-protein kinase (Homo sapiens) (UniProt P31749); test: Induction of AKT-mediated beta-catenin expression level in H2O2 treated human TIG3 cells at 0.6 uM pretreated with H2O2 for 2 hrs followed by compound addition by immunoblot analysis
Procedure, shortened: (§1)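 TIG-3 cells stressed with H2O2 (500 μM, 2 h), then recovered in medium containing 0.3 or 0.6 μM compound. Lysed in NP40 buffer; 10−20 μg protein immunoblotted for pAkt Ser473, p-p38 Thr180/Tyr182, p-p44/42 Thr202/Tyr204, β-catenin, survivin, Bcl-2 or full-length PARP-1. Triplicate experiments.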

[2] = biological target: T1, MAP kinase p38 (Homo sapiens) (UniProt O15264+Q15759+Q16539+P53778); test: Induction of p38 MAPK phosphorylation at Thr180/Tyr182 residues in H2O2 treated human TIG3 cells pretreated with H2O2 for 2 hrs followed by compound addition by immuno fluorescence staining based analysis
Procedure, shortened: (§2)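 TIG-3 fibroblasts (DMEM, 10% FBS, 37 °C) stressed with H2O2 (500 μM, 2 h) or UV (50 mJ/cm2), then recovered in compound-supplemented medium. Cells fixed in chilled absolute methanol and immunostained for the marker. Images taken by fluorescence microscopy and staining intensity quantified. Triplicate experiments.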

[3] = system: TIG-3; test: Induction of oxidative stress in human TIG3 cells assessed as increase in p53 expression level at 0.6 uM by immunoblot analysis; type: cell-based; details: tig-3, 0.6 µM
Procedure, shortened: (§3)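 TIG-3 cells treated with compound, lysed in NP40 buffer (centrifuged 20 min, 4 °C); 10−20 μg protein immunoblotted for indicated proteins; band quantitation from three independent experiments, Student's t or Mann−Whitney test.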

[4] = system: TIG-3; test: Induction of oxidative stress in human TIG3 cells assessed as increase in CARF expression level at 0.6 uM by immunoblot analysis; type: cell-based; details: tig-3, 0.6 µM; procedure, shortened: as §3
[5] = system: TIG-3; test: Cytoprotective activity against H2O2-induced oxidative stress in human TIG3 cells assessed as decrease in CARF level pretreated with H2O2 for 2 hrs followed by compound addition by immuno fluorescence staining based assay; type: functional, cell-based
[6] = system: TIG-3; test: Cytoprotective activity against UV irradiation-induced stress in human TIG3 cells assessed as decrease in p53 level irradiated with 50 mJ/cm2 of UV radiations followed by compound addition by immuno fluorescence staining based assay; type: functional, cell-based
[7] = system: WI-38; test: Cytotoxicity against human WI38 cells assessed as reduction in cell viability at 1 to 10 uM after 72 hrs; type: cell-based; details: wi-38, 72 h
Procedure, shortened: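 Normal fibroblasts in DMEM/10% FBS at 37 °C given 0.15 to 50 μM compound for 48 or 72 h; viability determined; triplicate, mean ± SEM.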

[8] = system: TIG-3; test: Cytotoxicity against human TIG3 cells assessed as decrease in ROS generation at 1.5 to 3 uM after 48 hrs; type: cell-based; details: tig-3, 48 h
[9] = biological target: Mitogen-activated protein kinase 3 (Homo sapiens) (UniProt P27361); test: Induction of ERK1 phosphorylation at Thr202 residues in H2O2 treated human TIG3 cells at 0.6 uM pretreated with H2O2 for 2 hrs followed by compound addition by immunoblot analysis; procedure, shortened: as §1
Chain of Mitogen-activated protein kinase 3 (Homo sapiens) (P27361 whole entry): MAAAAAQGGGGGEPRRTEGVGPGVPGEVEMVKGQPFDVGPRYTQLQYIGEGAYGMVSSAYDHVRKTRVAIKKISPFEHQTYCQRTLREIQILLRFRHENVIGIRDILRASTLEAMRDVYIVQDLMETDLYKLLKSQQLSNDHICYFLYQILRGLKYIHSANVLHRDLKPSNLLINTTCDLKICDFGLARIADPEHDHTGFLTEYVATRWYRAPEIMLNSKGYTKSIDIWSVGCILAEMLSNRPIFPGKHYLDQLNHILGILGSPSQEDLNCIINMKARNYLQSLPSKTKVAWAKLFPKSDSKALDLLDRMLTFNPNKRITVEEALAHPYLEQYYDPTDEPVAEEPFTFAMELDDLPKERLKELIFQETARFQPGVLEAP

[10] = system: WI-38; test: Cytotoxicity against human WI38 cells assessed as inhibition of colony formation by crystal violet staining based assay; type: cell-based
Procedure, shortened: (§4)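 500 cells/well seeded, cultured about 2 weeks with medium (control or compound-supplemented) renewed every fourth day; colonies fixed, stained, counted; triplicates, Student's t test.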

[11] = system: TIG-3; test: Cytoprotective activity against H2O2-induced oxidative stress in human TIG3 cells assessed as increase in full length PARP level at 0.6 uM pretreated with H2O2 for 2 hrs followed by compound addition by immunoblot analysis; type: functional, cell-based; procedure, shortened: as §1
[12] = biological target: T1, MAP kinase p38 (Homo sapiens); test: Induction of p38 MAPK phosphorylation at Thr180/Tyr182 residues in H2O2 treated human TIG3 cells at 0.6 uM pretreated with H2O2 for 2 hrs followed by compound addition by immunoblot analysis; procedure, shortened: as §1
[13] = system: TIG-3; test: Cytoprotective activity against human TIG3 cells assessed as increase in cell viability at 1.5 to 3 uM pretreated with Wi-A at 0.3 uM for 24 hrs followed by compound addition measured after 48 hrs; type: functional, cell-based
Procedure, shortened: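 TIG-3 cells pretreated with 0.3 μM Wi-A for 24 h, then incubated with 1.5 or 3 μM compound for 48 h before viability was read. Triplicate, mean ± SEM.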

[14] = system: TIG-3; test: Decrease in keap1 expression level in human TIG3 cells at 0.3 to 3 uM by immunoblot analysis; type: ADME, cell-based; details: tig-3, 3 µM; procedure, shortened: as §3
[15] = system: TIG-3; test: Cytoprotective activity against H2O2-induced oxidative stress in human TIG3 cells assessed as increase in Bcl2 level at 0.6 uM pretreated with H2O2 for 2 hrs followed by compound addition by immunoblot analysis; type: functional, cell-based; procedure, shortened: as §1
[16] = system: TIG-3; test: Cytoprotective activity against etoposide-induced stress in human TIG3 cells assessed as increase in cell survival pretreated with etoposide for 24 hrs followed by compound addition measured after 2 days by crystal violet staining based assay; type: functional
[17] = biological target: T1, MAP kinase p38 (Homo sapiens); test: Induction of p38 MAPK phosphorylation at Thr180/Tyr182 residues in UV-irradiated human TIG3 cells using 50 mJ/cm2 of UV radiations followed by compound addition by immuno fluorescence staining based analysis; procedure, shortened: as §2
[18] = system: TIG-3; test: Induction of oxidative stress against human TIG3 cells assessed as increase in CARF mRNA levels by RT-PCR analysis; type: cell-based
Procedure, shortened: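 Total RNA from treated TIG-3 cells; cDNA from 2 μg RNA; PCR 95 °C 10 min, 30 cycles (95 °C 45 s, 58 °C 1 min, 72 °C 45 s), 72 °C 10 min; products on 0.8% agarose, band densitometry; three independent experiments.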

[19] = system: TIG-3; test: Effect on mortalin expression level in human TIG3 cells at 0.3 to 3 uM by immuno fluorescence analysis; type: ADME, cell-based; details: tig-3, 3 µM
Procedure, shortened: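 Methanol-fixed (chilled absolute methanol) TIG-3 fibroblasts treated with Wi-A or 3βmWi-A; immunofluorescence staining with antibodies, imaged by epifluorescence microscopy; signal quantitated from three independent experiments.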

[20] = system: TIG-3; test: Cytotoxicity against human TIG3 cells assessed as inhibition of colony formation by crystal violet staining based assay; type: cell-based; procedure, shortened: as §4
[21] = system: TIG-3; test: Decrease in Nrf2 expression level in human TIG3 cells at 0.3 to 3 uM by immunoblot analysis; type: ADME, cell-based; details: tig-3, 3 µM; procedure, shortened: as §3
[22] = biological target: Mitogen-activated protein kinase 1 (Homo sapiens) (UniProt P28482); test: Induction of ERK2 phosphorylation at Tyr204 residues in H2O2 treated human TIG3 cells at 0.6 uM pretreated with H2O2 for 2 hrs followed by compound addition by immunoblot analysis; procedure, shortened: as §1
Chain of Mitogen-activated protein kinase 1 (Homo sapiens) (P28482 whole entry): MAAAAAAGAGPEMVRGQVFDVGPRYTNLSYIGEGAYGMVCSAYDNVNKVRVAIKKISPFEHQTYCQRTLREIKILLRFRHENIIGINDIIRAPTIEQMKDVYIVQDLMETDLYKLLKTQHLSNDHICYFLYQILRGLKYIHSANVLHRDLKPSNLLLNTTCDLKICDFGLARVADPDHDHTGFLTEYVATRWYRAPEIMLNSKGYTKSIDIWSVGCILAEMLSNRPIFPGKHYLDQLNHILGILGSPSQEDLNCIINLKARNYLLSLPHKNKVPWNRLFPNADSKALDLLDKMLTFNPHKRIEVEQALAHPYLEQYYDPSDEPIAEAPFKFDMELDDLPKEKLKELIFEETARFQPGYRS

[23] = system: TIG-3; test: Cytoprotective activity against H2O2-induced oxidative stress in human TIG3 cells assessed as increase in cell survival at 3 uM pretreated with H2O2 for 2 hrs followed by compound addition measured after 72 hrs by crystal violet staining based assay; type: functional
[24] = system: TIG-3; test: Cytoprotective activity against H2O2-induced oxidative stress in human TIG3 cells assessed as decrease in gammaH2AX level at 0.6 uM pretreated with H2O2 for 2 hrs followed by compound addition by immuno fluorescence staining based analysis; type: functional, cell-based; procedure, shortened: as §2
[25] = system: TIG-3; test: Cytoprotective activity against cisplatin-induced stress in human TIG3 cells assessed as increase in cell survival pretreated with cisplatin for 24 hrs followed by compound addition measured after 2 days by crystal violet staining based assay; type: functional
[26] = system: TIG-3; test: Cytotoxicity against human TIG3 cells assessed as induction of senescence at 70 to 72 population doubling at 0.5 uM; type: cell-based; details: tig-3, 0.5 µM

Chain of RAC-alpha serine/threonine-protein kinase (Homo sapiens) (P31749 whole entry): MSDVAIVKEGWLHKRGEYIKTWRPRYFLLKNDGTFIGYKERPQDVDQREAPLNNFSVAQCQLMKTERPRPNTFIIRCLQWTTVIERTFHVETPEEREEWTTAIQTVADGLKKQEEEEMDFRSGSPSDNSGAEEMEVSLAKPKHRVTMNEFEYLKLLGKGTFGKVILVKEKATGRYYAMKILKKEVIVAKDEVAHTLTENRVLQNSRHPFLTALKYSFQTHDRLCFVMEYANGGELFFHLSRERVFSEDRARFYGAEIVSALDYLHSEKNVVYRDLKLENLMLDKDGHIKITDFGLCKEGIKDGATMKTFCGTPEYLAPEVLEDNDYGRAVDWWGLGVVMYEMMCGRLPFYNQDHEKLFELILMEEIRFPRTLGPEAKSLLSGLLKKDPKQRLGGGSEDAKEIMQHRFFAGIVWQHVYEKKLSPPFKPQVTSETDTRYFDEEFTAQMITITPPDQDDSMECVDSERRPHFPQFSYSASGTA

CO[C@H]1CC(=O)[C@]2(C)[C@H]3CC[C@]4(C)[C@@H]([C@H](C)[C@H]5CC(C)=C(CO)C(=O)O5)CC[C@H]4[C@@H]3C[C@H]3O[C@]32[C@H]1O
Activity [1]: Active
Activity [2]: Active
Activity [3]: Non-Toxic
Activity [4]: Non-Toxic
Activity [5]: Active
Activity [6]: Active
Activity [7]: Non-Toxic
Activity [8]: Non-Toxic
Activity [9]: Active
Activity [10]: Non-Toxic
Activity [11]: Active
Activity [12]: Active
Activity [13]: Active
Activity [14]: Non-Toxic
Activity [15]: Active
Activity [16]: Dose-dependent effect
Activity [17]: Active
Activity [18]: Non-Toxic
Activity [19]: Non-Toxic
Activity [20]: Non-Toxic
Activity [21]: Non-Toxic
Activity [22]: Active
Activity [23]: Active
Activity [24]: Active
Activity [25]: Dose-dependent effect
Activity [26]: Non-Toxic

Reference: ChEMBL document CHEMBL4138133, “2,3-Dihydro-3β-methoxy Withaferin-A Protects Normal Cells against Stress: Molecular Evidence of Its Potent Cytoprotective Activity” (J Nat Prod, 2017)
